# Shown are actives, neighbours in structure and some others; about 9.6% of the full set was active somewhere.
# PTEN del growth: PTEN-deleted cell growth suppression | AID 827 | 1.2% of 140,000 active | viability, % at 10 µM | HCT116 PTEN-null viability, CellTiter-Glo, 60 h; hits give low values;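 active = viability at or below a set limit, 4 SD under the median of all tested compounds, cut at about 3.7% in these data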;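 also: PTEN knockout HCT116 line with beta catenin targeted HCT116 as companion control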
# PMI act satM6P: increases human PMI activity with near-saturating mannose 6-phosphate; activation factor at 20 µM; AID 1216; coupled PMI enzyme assay, resazurin fluorescence, 20 min; hits give high values; 1 = untreated enzyme, 0 = substrate-free blank; 0.34% of 190,000 active;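 active = activation factor of 2 or more at 20 µM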
# Target sequence (P34949 whole entry, looked up): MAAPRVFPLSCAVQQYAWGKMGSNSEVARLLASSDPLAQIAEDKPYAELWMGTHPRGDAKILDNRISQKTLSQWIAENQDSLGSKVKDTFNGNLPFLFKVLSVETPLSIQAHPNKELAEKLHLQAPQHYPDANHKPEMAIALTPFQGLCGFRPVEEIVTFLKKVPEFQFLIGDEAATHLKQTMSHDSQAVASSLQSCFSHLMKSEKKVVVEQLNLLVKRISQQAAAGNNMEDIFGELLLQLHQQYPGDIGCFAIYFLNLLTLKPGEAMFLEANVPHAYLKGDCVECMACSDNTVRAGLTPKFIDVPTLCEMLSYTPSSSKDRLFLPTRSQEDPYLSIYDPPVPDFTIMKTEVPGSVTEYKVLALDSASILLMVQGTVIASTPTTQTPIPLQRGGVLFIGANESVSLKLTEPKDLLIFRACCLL
#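 Material: human phosphomannose isomerase with PGI, G6PDH, diaphorase coupling enzymes; amount: PMI at 15 ng/mL final; also added: Mannose-6-phosphate 1.0 mM (near-saturating) plus 0.22 mM NADP+; incubation: enzyme reaction with compound 20 min at room temperature; signal: resorufin fluorescence (Ex 544/Em 590 nm) from resazurin via diaphorase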
# bCat KO growth: beta-catenin-lacking colon tumor cell growth suppression; HCT116 beta-catenin knockout viability, CellTiter-Glo, 60 h; hits give low values; AID 818; 1.5% of 140,000 active; viability, % at 10 µM;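 active = viability at or under a set limit, the compound median less 4 SD, cut at about 6% in these data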;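 also: 0% = Hyamine 1622 control at 20 µM and 100% = untreated cell control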
# L major viab: inhibitors of Leishmania major promastigote growth | Leishmania major promastigotes, resazurin fluorescence viability | inhibition, % at 10 µM | 9% of 200,000 active | AID 1063; in the data active = inhibition above about 50%;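 also: promastigotes grown with compound for 44 hours at 28 °C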
# PMI activator: increases human mannose-6-phosphate isomerase activity | P34949 | purified human PMI, coupled resazurin fluorescence, 20 min; hits give high values; 1 = vehicle control, 0 substrate-free wells | activation factor at 20 µM | 0.005% of 190,000 active;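 active = activation factor of 2 or more at 20 µM, relative to plate controls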
# Starred values were filed as active, the others as inactive; · = no result shown.
SMILES,PTEN del growth,PMI act satM6P,bCat KO growth,L major viab,PMI activator
O=C(COC(=O)c1ccc([N+](=O)[O-])s1)Nc1ncc(C(F)(F)F)cc1Cl,80.8,0.7,79.7,-5.9,0.9
CCN1CCN(CCCOc2ccc(-c3ccccc3)cc2)CC1,2.0*,1,1.8*,98.5*,1
O=c1c(Cl)c(N2CCOCC2)cnn1-c1nc2ccccc2[nH]1,·,1.1,·,3.9,1.1
CCOC(=O)c1ccc(NC(=S)N2CCN(CCNC3=CC(=O)CC(C)(C)C3)CC2)cc1,·,0.9,·,-1.2,0.9
CCn1c(=N)n(CC(=O)c2cccc([N+](=O)[O-])c2)c2ccccc21,99.0,1,93.5,15.8,1
Cc1nc(NC(=O)CN2CCOCC2)sc1-c1ccccc1,80.1,1,87.4,51.0*,1.1
COc1cc2c(cc1OC)C(c1cccc([N+](=O)[O-])c1)N(C(=O)c1ccccc1C(=O)O)CC2 (configuration not stated),·,1,·,-6.3,1
CCOC(=O)c1nnn(-c2nonc2N)c1CN(CC)c1ccccc1,103.3,0.9,96.5,22.9,0.9
Cn1c(-c2cccs2)[n+](C)c2ccccc21,·,0.7,·,1.3,1
CC1C/C(=C/c2cccs2)C(=O)/C(=C/c2cccs2)C1 (configuration not stated),75.8,1,76.2,-1.8,1
Cc1cc[n+](-c2nc([O-])n(-c3ccccc3)c2C=O)cc1,·,·,·,-1.2,·
CCOc1ccccc1-c1nc(-c2cc3ccc(C)cc3[nH]c2=O)no1,75.5,1,86.7,68.9*,1
CC(C)C[C@H](NC(=O)c1nc[nH]c1C(=O)N(C)Cc1ccccc1)C(=O)OCc1ccccc1,·,0.7,·,18.9,0.7
CCN(Cc1ccccc1)C(=O)c1nn(-c2ccc(OC)cc2)c(=O)c2c1c1ccccc1n2C,·,1,·,50.5*,0.9
c1ccc(-c2noc(CSc3nnc(Cc4cccs4)n3-c3ccccc3)n2)cc1,94.5,1,103.6,65.1*,1
CC(C)(CO)N=C1NS(=O)(=O)c2cc([N+](=O)[O-])ccc21,58.1,1,65.4,-3.6,1
CCNc1ccc(S(=O)(=O)N(C)C)cc1NCC(=O)Nc1ccc(Br)cc1F,64.4,0.9,53.7,71.5*,0.8
Clc1ncc(CN2CCN(c3ccccc3)CC2)s1,·,1,·,7.0,1.1
O=C(O)C1C2C=CC3(CN(Cc4ccccn4)C(=O)C13)O2 (configuration not stated),98.3,1.1,92.4,-7.5,1
CC(=O)N1CCN(C(=O)COc2ccccc2C(=O)Nc2ccccc2)CC1,·,1,·,-4.8,1
CCOc1cccc2sc(Nc3nc4ccc(NC(C)=O)cc4s3)nc12,8.4,1.1,9.9,80.2*,1.1
O=S(=O)(NC1=NCCC1)c1cccc(NS(=O)(=O)c2ccc(OC(F)(F)F)cc2)c1,96.3,1.1,88.5,53.8*,1
COc1c(Cl)cc(Cl)cc1C(=O)Nc1ccc(C(=O)O)cc1,89.3,1.1,97.5,-1.4,1.1
O=C(CSCCO)Nc1ccc([N+](=O)[O-])cc1,·,1.1,·,-6.5,1.1
Cc1onc(-c2ccccc2Cl)c1C(=O)OCC(=O)Nc1cccc(S(=O)(=O)N2CCOCC2)c1,·,0.9,·,63.8*,0.9
SMILES,PTEN del growth,PMI act satM6P,bCat KO growth,L major viab,PMI activator
COc1ccc(N2CCN(CC(O)COc3ccccc3[N+](=O)[O-])CC2)cc1 (configuration not stated),88.8,1.3,90.8,92.2*,1.2
Cc1ccc(-n2c(SCC3CNC(=O)O3)nnc2-c2ccccc2)cc1C (configuration not stated),85.8,1,83.8,0.6,1
COc1cccc(NC(=O)COC(=O)c2ccc(S(=O)(=O)NCc3ccco3)cc2)c1,115.4,1,91.3,-3.3,1
O=C(COC(=O)c1ccccc1F)Nc1cccnc1Cl,·,0.9,·,1.4,1
CCOc1nc2ccccc2cc1C=O,·,0.9,·,6.6,0.9
CC1CCCCN1c1nc(-c2ccncc2)nc2ccccc12 (configuration not stated),69.7,0.9,65.1,80.9*,0.9
O=C(NCCCN1CCN(CCCNC(=O)c2ccc(F)cc2)CC1)c1ccc(F)cc1,72.2,1,73.8,-6.6,1
O=C(N1CCCCC1)N1CCN(S(=O)(=O)c2ccc(Cl)cc2)CC1,·,·,·,-8.1,·
COc1ccc(/C=C/C(=O)Nc2cccc(S(=O)(=O)N3CCCC3)c2)cc1OC,·,1,·,55.2*,1
Cc1ccc(C)c(N2CCN(c3nnnn3-c3ccccc3)CC2)c1,37.0,1,46.6,63.5*,0.9
CCC(C)(C)n1nnnc1C(c1cccnc1)N1CCN(c2cccc(C(F)(F)F)c2)CC1 (configuration not stated),69.7,1,65.3,94.7*,1
COc1ccccc1OCCn1cc(/C=C(\C#N)C(=O)NCc2cccs2)c2ccccc21,82.9,0.9,87.4,94.2*,0.8
CC(C)CCN1CCN(Cc2cccn2-c2ccc(Cl)cn2)CC1CCO (configuration not stated),·,1,·,73.4*,1
COc1cc(NC(=O)c2cccc(Cl)c2)ccc1NC(=O)c1cccs1,·,1,·,3.6,1
COc1ccc2[nH]c(=O)c(CN(CCc3ccccc3)Cc3nnnn3CC3CCCO3)cc2c1 (configuration not stated),79.9,1.3,95.0,14.7,1.2
O=C(Nc1ccccc1)c1ccccc1OCc1cccc([N+](=O)[O-])c1,90.4,1,90.2,54.6*,0.9
COc1cc(/C=C/C(=O)c2ccc(F)cc2)cc(OC)c1OC,·,1,·,100.0*,0.9
O=C1c2ccccc2C(=O)N1CCCCN(C(=O)c1cccc([N+](=O)[O-])c1)c1ccc(Cl)cc1,77.9,1.1,74.7,53.6*,1.1
COc1ccc(CCN(C(=O)c2cccc(F)c2)C2CC(=O)N(c3ccc(OC)cc3)C2=O)cc1 (configuration not stated),93.1,0.9,93.3,72.4*,0.9
NC(=O)c1ccc[n+](CCC[n+]2cccc(C(N)=O)c2)c1,·,1,·,-10.3,1.1
COc1ccccc1N1CCN(S(=O)(=O)c2cnc[nH]2)CC1,100.3,0.9,95.5,-8.2,0.9
COc1ccc2[nH]c(=O)c(CN(Cc3cccs3)S(=O)(=O)c3c(C)ccc4nsnc34)cc2c1,15.5,1,24.6,98.2*,1
O=C(NC(NC(=S)Nc1cccc(Cl)c1)C(Cl)(Cl)Cl)OCc1ccccc1 (configuration not stated),12.4,0.8,38.8,100.2*,0.9
Cc1nn2c(nc(N3CCCCC3)c3ccccc32)c1C=O,73.2,0.8,75.3,53.2*,0.8
COc1ccc2cc(CN(CC3CCCO3)C(=S)NCc3ccco3)c(=O)[nH]c2c1 (configuration not stated),·,1,·,18.1,0.9
CCCC(CCC)C(=O)NC1CCN(Cc2ccccc2)CC1,·,1.1,·,88.0*,1.1
O=C(COc1ccc(Cl)cc1Cl)Nc1c(-c2cccs2)nc2ccccn12,81.0,1,88.7,-3.0,1
